First the molecules themselves.
B1: tRNA (parent)
chain: GUUCCGUUGGCGUAAUGGUAACGCGUCUCCCUCCUAAGGAGAAGACUGCGGGUUCGAGUCCCGUACGGAACG

Fewer inactive variants are shown than the library holds.

In this data set the parent is B1. Kind of data set: yeast fitness relative to wild type (ratio to wild type); higher = fitter; tRNA-Arg(CCU), competitive growth, 37 C, YPD. Put shortly: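 The tRNA-Arg(CCU) gene variants were made by chemical synthesis with a 3% per-site mutation rate at 69 sites and inserted at the native genomic locus of Saccharomyces cerevisiae. After pooling, the strains were competed in YPD at 37°C for 24 hours in six parallel replicates. Gene amplicons from the start population and each end population were read by 100-nucleotide paired-end sequencing, and Darwinian fitness relative to wild type was taken from genotype frequency changes. Genotypes needed ≥ 100 starting reads, and estimates < 0.5 were set to 0.5.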
Take G6A A36C: the yeast fitness came to 0.53.
For G6A C11G A21G C27G C29U U35G the value was no more than 0.5.
Regarding C5U C31A, the yeast fitness came out at 0.688.
With C5U C31U, the yeast fitness was 1.03.
For G6A C11A U19A, the yeast fitness came to 0.53.
C5U U8C A20G C30A C61A G67U: the yeast fitness was no more than 0.5.
Take G6A G44A G56A: the yeast fitness is 0.649.
To G6A C11G A21G C27G C29U U35G A70C belongs no more than 0.5; to G6A A14C, 0.674.
As to G6A A14U, the yeast fitness worked out at 0.663.
For C5U U28A G41A C62U the value was no more than 0.5.
For C5U C29G the value was 0.64.
To C5U U32A A43G belongs no more than 0.5; to G6A C11U A43U C62G C66A A69C, no more than 0.5.
With C5U U35C, the yeast fitness is 0.811.
For the variant G6A G9C C11G G25A C34U G68A, the yeast fitness was no more than 0.5.
To C5U U8A G18C C29U A45C belongs 0.554; to G6A G17A U32C, no more than 0.5; to C5U G10C C30G C34U A42C, no more than 0.5.
For G6A C27U A45C U59C C62U the value was no more than 0.5.
To G6A A20C C29A G44C belongs no more than 0.5; to C5U U19A C30A A42C U64C, no more than 0.5; to C5U U28G C62U A65G, no more than 0.5.
Regarding C5U G23C U26C U32A A42U A65C, the yeast fitness was no more than 0.5.
For C5U G17A A40U A42C C49A G56A the value was no more than 0.5; for C5U G17C C24G G38C, 0.609; for C5U G38C, 0.719.
On to G6A G51A C62U, for which the yeast fitness turned out to be 0.643.
On to C5U C30G A36U G51A G52A, for which the yeast fitness stood at 0.524.
To G6A C22A C29U belongs no more than 0.5.
Regarding G6A C22G U47A, the yeast fitness is no more than 0.5.
To C5U G18A A37C C61U belongs no more than 0.5.
Consider C5U G38C C60U, for which the yeast fitness is no more than 0.5.
C5U U7G C24U C34G A37C A42U C66U: the yeast fitness is no more than 0.5.
To G6A C11A A36G C61U C66U belongs no more than 0.5.
For the variant C5U U28C A45C, the yeast fitness is 0.672.
For C5U C61A the value was 0.612; for C5U G17A A36U U47A C66U, 0.58; for C5U U13C U19A A21U C24A, 0.511.
On to C5U U13C C24G U26C A37G U54G C61G, for which the yeast fitness worked out at 0.575.
To C5U U19C C24A U28A C46G C62U A70U belongs no more than 0.5; to C5U C66A, 0.729; to C5U C66G, 0.779.
For the variant G6A C62A A70C, the yeast fitness was 0.636.
To G6A A20C A36C U47A G48C U54G A65C belongs no more than 0.5; to G6A A14G C22G U35G A40C A70G, no more than 0.5.
For C5U G10A A14C the value was 0.6.
For C5U C29A C62A, the yeast fitness was no more than 0.5.
C5U C31A A45C: the yeast fitness came to 0.681.
For C5U G56A C61A the value was no more than 0.5.
For G6A A14G C24A A36G A45U the value was no more than 0.5.
In the case of C5U U13C U19A A21U C24A U54C U59C A69G, the yeast fitness was determined as 0.524.
Turning to C5U U13A C61U, the yeast fitness came to 0.624.
For G6A A36U C66U the value was 0.536; for G6A A21G C55U C66U, no more than 0.5.
To G6A A14C A37U belongs 0.689.
Regarding G6A A14G U35C A36G A45U, the yeast fitness was no more than 0.5.
As for G6A A45G G67U, the yeast fitness is 0.687.
Consider G6A A21C U28A C62U, for which the yeast fitness is no more than 0.5.
With C5U G68C A69U, the yeast fitness was no more than 0.5.
To G6A C29G A43U belongs no more than 0.5; to G6A C34U, 0.65; to C5U U19C C24A U28A, no more than 0.5.
To C5U G6A C66U belongs 0.975; to C5U G6A A65U C66U A70G, no more than 0.5.
As for G6A A14G A45G, the yeast fitness worked out at 0.797.
Take G6A C29A: the yeast fitness stood at 0.647.
Consider C5U C55A, for which the yeast fitness is 0.668.
For G6A A15C U16C the value was no more than 0.5; for G6A A45C, 0.738.
With C5U G23A U54C, the yeast fitness is no more than 0.5.
For C5U G44C G68U the value was 0.663; for G6A A20U G52C, no more than 0.5.
For C5U G18A C30A G58A the value was no more than 0.5; for G6A G9A A36C A37U G51A C62G, no more than 0.5; for G6A G48C G58A, 0.57.
For C5U G9C A36G, the yeast fitness was determined as 0.538.
To C5U U7A U35A A36U A45U belongs no more than 0.5; to G6A G17C C31A A36U, 0.53; to C5U G17C C30A, 0.548.
For G6A C34A A40U U64A the value was no more than 0.5; for C5U G25C A36C A40U, no more than 0.5; for C5U U16C U59G, no more than 0.5.
Turning to C5U C34A, the yeast fitness is 0.631.
In the case of C5U G39C C46U C49U G56A G68C, the yeast fitness turned out to be 0.669.
On to C5U U13G C33A A37C, for which the yeast fitness turned out to be 0.555.
To C5U U26A C55G C61A belongs no more than 0.5; to C5U U32A C66U, 0.578; to C5U G17C C24G G38C G51C U59G, no more than 0.5.
G6A C27G A57C C66G: the yeast fitness was no more than 0.5.
With G6A C55U, the yeast fitness was 0.677.
For G6A G52C the value was 0.635; for G6A G17C C31A A36U G56A, 0.632.
Regarding G6A A21C U47A G56A, the yeast fitness is no more than 0.5.
For C5U G23A A69U the value was no more than 0.5; for C5U G44C A69U, 0.815; for C5U U8C A20G C30A C61A, 0.649.
C5U G58C U59C A70G: the yeast fitness is no more than 0.5.
Turning to G6A A15C A20U A57U, the yeast fitness was no more than 0.5.
On to C5U C55G C61A, for which the yeast fitness was no more than 0.5.
C5U U13C U35G C49U: the yeast fitness came to 0.608.
For G6A C29G U32C the value was 0.548; for G6A C30U A65C A69G A70U, no more than 0.5.
C5U U35G A45U A57C: the yeast fitness was no more than 0.5.
For the variant C5U G9A G39A G48A A57U, the yeast fitness is no more than 0.5.
Take C5U C30G C61A: the yeast fitness was no more than 0.5.
Regarding G6A C24U C49A, the yeast fitness is no more than 0.5.
On to G6A C22U C31G, for which the yeast fitness was no more than 0.5.
To C5U C46U G50C C61U belongs no more than 0.5; to C5U G10A U13A A15G G50C A57G, no more than 0.5; to G6A A14G C66A, no more than 0.5.
As to G6A A43G A65U, the yeast fitness stood at 0.604.
For G6A A20C U28A C31A C33U A37C G50A A65U the value was no more than 0.5.
On to G6A A14U C61U, for which the yeast fitness was no more than 0.5.
With C5U U7C C31A G39A, the yeast fitness was no more than 0.5.
Turning to G6A A45G A70U, the yeast fitness worked out at 0.775.
As for C5U U19C A21U A37C C61A A65C, the yeast fitness is no more than 0.5.
As for C5U G12A C29U, the yeast fitness was determined as 0.565.
G6A G39C G63A: the yeast fitness was no more than 0.5.
For G6A A21G C33G A57U C62U the value was no more than 0.5; for G6A G9C A14C C27A C31U C34A A42C C46G, no more than 0.5; for C5U G9C C34U C60G, no more than 0.5.
To C5U U47A G68C belongs 0.534.
Take G6A C24U C29G C49A: the yeast fitness stood at 0.575.
To C5U G12A G48A belongs 1.18; to G6A G10A U26A C27U C29A A65G G68C, no more than 0.5; to G6A C22G A40C G41C G68C, no more than 0.5.
With G6A C11A U53C, the yeast fitness is no more than 0.5.
To C5U U28A A65U belongs 0.553; to G6A C24U C31A A43C U53C, no more than 0.5.
Turning to G6A G18A C22U, the yeast fitness worked out at 0.6.
Turning to G6A G23C C60A, the yeast fitness was determined as 0.573.
Take C5U U26G: the yeast fitness was 0.969.
To C5U U26A belongs 0.915; to G6A C22G A45C G52C A57U A69C, no more than 0.5; to C5U C31U C61G, 0.549.
For C5U G39A U53A the value was no more than 0.5; for C5U C29A G39C G50A G63A A69C, no more than 0.5; for G6A A15C U28A C31G U64A C66U G68C, no more than 0.5.
Turning to G6A A20G A36G C49G C55U, the yeast fitness is no more than 0.5.
To G6A G10C C34U A40C belongs no more than 0.5; to G6A C24G U35A C46U G51C C55U A65C, no more than 0.5; to C5U C29A G39C G63A U64C A69C, no more than 0.5.
As to C5U G39C, the yeast fitness stood at 0.769.
To G6A C11G belongs 0.738; to G6A G18C C49U C61G, no more than 0.5.
For G6A C60A the value was 0.515; for G6A A57U G58A A65U, no more than 0.5; for G6A A43G, 0.801.
To G6A A37G belongs 0.722; to C5U U8C G41C A69U, no more than 0.5; to C5U G9A U54C C61G, 0.673.
G6A A69U: the yeast fitness worked out at 0.916.
Consider C5U G18A A42C, for which the yeast fitness was 0.674.
For C5U G56C C60A the value was 0.641; for C5U U35A G44A, 0.558; for G6A A15C A20U A36U G39A, no more than 0.5.
To G6A A36U G41A C60G belongs no more than 0.5; to G6A C33G C55G C61G, no more than 0.5.
Regarding G6A C31U U32C G67C, the yeast fitness was 0.593.
Consider C5U G9A G10C G25A C33G G39A, for which the yeast fitness was no more than 0.5.
Regarding C5U C55G C66U A69U, the yeast fitness was no more than 0.5.
Consider G6A A14U A20C U28C C46U G58A, for which the yeast fitness is no more than 0.5.
To C5U U28C C29U G63C A65U belongs no more than 0.5; to G6A A36U A45U, no more than 0.5.
To G6A G39U belongs 0.79; to G6A C24U C49U C61G C66U A69U, no more than 0.5.

Source of the values: the RNAGym collection of RNA variant scans (doi:10.1126/science.aae0568).
